Measured values reported in ChEMBL document CHEMBL5653631, “A Potent and Selective ULK1 Inhibitor Suppresses Autophagy and Sensitizes Cancer Cells to Nutrient Stress” (iScience, 2018).
One block for each molecule: values may come before it.

How the values were obtained:
[1] = target: T1, Mitogen-activated protein kinase kinase kinase kinase 2 (Homo sapiens) (UniProt Q12851); assay: Inhibition of human recombinant GCK at 500 nM in presence of ATP by radiometric assay relative to control
T1 sequence (whole entry): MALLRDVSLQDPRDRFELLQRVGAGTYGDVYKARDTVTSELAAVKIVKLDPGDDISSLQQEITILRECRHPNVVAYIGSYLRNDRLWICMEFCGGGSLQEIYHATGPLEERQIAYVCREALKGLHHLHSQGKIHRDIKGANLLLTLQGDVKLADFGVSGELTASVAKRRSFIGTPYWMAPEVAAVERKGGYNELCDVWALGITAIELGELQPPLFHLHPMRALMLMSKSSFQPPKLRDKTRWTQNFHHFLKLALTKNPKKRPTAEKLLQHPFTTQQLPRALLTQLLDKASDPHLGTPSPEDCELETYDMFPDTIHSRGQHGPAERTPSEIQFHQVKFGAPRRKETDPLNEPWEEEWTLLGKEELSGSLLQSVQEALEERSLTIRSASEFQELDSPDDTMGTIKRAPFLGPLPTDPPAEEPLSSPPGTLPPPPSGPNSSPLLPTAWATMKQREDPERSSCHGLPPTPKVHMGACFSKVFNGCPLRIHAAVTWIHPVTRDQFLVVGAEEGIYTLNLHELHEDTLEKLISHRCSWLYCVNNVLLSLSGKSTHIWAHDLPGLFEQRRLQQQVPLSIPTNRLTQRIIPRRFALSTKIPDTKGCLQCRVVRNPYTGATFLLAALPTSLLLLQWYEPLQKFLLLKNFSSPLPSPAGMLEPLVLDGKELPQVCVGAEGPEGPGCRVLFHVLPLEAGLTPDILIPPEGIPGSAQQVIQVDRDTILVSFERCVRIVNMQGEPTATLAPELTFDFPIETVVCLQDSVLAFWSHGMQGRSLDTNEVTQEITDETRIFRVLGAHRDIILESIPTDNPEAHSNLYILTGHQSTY

[2] = target: T2, Serine/threonine-protein kinase Nek3 (Homo sapiens) (UniProt P51956); assay: Inhibition of human recombinant NEK3 at 500 nM in presence of ATP by radiometric assay relative to control
T2 sequence (whole entry): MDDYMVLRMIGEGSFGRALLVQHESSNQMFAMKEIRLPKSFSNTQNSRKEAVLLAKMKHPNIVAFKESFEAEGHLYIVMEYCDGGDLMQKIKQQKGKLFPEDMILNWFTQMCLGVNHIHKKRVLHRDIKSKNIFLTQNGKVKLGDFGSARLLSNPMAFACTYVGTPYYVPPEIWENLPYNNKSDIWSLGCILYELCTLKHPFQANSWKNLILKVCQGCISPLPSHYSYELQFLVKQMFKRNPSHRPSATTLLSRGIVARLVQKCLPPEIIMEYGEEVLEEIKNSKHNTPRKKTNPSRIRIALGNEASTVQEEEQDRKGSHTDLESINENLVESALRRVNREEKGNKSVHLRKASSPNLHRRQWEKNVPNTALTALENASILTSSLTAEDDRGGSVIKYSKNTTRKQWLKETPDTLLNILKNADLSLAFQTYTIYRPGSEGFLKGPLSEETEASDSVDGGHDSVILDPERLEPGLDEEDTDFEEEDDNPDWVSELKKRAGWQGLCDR

[3] = target: T3, Dual specificity tyrosine-phosphorylation-regulated kinase 2 (Homo sapiens) (UniProt Q92630); assay: Inhibition of human recombinant DYRK2 at 500 nM related to control ULK1
T3 sequence (whole entry): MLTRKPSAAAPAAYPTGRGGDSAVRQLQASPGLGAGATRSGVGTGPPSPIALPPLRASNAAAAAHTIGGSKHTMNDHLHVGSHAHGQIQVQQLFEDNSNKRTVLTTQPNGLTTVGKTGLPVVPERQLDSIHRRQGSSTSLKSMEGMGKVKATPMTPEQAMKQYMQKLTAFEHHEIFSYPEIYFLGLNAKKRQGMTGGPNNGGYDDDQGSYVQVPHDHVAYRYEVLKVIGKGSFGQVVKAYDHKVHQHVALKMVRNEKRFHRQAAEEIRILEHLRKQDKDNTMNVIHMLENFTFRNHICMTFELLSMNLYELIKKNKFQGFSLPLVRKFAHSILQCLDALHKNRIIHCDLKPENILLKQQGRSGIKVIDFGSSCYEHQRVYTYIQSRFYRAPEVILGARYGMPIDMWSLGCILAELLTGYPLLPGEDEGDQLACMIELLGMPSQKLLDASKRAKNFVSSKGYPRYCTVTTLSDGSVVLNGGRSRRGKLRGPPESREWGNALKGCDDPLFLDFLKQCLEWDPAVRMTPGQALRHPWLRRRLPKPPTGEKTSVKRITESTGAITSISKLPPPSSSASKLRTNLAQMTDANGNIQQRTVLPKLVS

[4] = target: Serine/threonine-protein kinase 33 (Homo sapiens) (UniProt Q9BYT3); assay: Inhibition of human recombinant STK33 at 500 nM related to control ULK1
[5] = target: Vascular endothelial growth factor receptor 2 (Homo sapiens) (UniProt P35968); assay: Inhibition of human recombinant KDR at 15 nM in presence of ATP by radiometric assay relative to control
[6] = target: MAP/microtubule affinity-regulating kinase 3 (Homo sapiens) (UniProt P27448); assay: Inhibition of human recombinant MARK3 at 15 nM in presence of ATP by radiometric assay relative to control
[7] = target: RAC-gamma serine/threonine-protein kinase (Homo sapiens) (UniProt Q9Y243); assay: Inhibition of human recombinant AKT3 at 40 nM in presence of ATP by radiometric assay relative to control
Summary of the method: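 Panel of 327 recombinant human kinases in radiometric activity assays, each screened in duplicate at a single inhibitor concentration; percent activity remaining relative to vehicle control, percent inhibition taken as 100 minus activity remaining.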

[8] = target: Cell division cycle 7-related protein kinase (Homo sapiens) (UniProt O00311); assay: Inhibition of human recombinant CDC7 at 40 nM related to control ULK1
[9] = target: T4, Serine/threonine-protein kinase 3 (Homo sapiens) (UniProt Q13188); assay: Inhibition of human recombinant MST2 at 40 nM related to control ULK1
T4 sequence (whole entry): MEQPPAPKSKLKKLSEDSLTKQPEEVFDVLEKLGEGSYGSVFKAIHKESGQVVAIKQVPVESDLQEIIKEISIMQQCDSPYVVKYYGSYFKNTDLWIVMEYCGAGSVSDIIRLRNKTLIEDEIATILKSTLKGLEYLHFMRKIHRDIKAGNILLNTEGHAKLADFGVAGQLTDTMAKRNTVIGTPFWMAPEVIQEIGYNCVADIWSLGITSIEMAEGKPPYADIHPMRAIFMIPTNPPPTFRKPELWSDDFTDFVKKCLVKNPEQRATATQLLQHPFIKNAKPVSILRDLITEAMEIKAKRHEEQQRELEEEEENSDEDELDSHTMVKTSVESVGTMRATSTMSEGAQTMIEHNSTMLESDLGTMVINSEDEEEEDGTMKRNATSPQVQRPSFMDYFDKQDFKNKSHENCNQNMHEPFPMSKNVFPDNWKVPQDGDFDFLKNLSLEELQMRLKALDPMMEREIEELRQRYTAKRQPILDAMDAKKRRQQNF

Chain of RAC-gamma serine/threonine-protein kinase (Homo sapiens) (Q9Y243 whole entry): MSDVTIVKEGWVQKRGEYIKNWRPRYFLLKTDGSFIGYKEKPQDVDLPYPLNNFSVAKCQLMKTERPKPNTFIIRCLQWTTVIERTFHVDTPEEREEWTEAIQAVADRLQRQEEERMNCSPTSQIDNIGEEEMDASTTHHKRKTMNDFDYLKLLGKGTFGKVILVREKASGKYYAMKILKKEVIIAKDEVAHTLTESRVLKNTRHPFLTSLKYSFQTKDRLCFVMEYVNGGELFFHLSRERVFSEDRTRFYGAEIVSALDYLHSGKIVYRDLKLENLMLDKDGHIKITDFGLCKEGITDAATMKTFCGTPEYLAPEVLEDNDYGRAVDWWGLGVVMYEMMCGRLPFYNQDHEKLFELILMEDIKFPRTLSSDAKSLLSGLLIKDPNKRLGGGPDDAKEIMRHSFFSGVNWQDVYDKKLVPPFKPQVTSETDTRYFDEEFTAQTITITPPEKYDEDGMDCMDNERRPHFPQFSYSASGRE
Chain of Serine/threonine-protein kinase 33 (Homo sapiens) (Q9BYT3 whole entry, looked up): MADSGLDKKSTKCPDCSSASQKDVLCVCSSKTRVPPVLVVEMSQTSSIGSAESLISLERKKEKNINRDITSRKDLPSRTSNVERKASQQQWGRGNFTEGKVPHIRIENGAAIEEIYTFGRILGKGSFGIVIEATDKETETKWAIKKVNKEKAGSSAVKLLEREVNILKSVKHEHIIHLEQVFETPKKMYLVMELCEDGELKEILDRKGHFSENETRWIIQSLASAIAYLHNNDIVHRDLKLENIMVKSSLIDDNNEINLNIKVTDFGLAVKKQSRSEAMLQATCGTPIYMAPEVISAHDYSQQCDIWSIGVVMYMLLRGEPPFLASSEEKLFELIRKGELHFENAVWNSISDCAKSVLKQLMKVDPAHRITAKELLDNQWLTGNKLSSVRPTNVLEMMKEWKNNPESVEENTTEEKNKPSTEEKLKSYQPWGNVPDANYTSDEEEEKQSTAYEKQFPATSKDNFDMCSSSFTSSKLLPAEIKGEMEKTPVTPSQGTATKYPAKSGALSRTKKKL
Chain of Vascular endothelial growth factor receptor 2 (Homo sapiens) (P35968 whole entry): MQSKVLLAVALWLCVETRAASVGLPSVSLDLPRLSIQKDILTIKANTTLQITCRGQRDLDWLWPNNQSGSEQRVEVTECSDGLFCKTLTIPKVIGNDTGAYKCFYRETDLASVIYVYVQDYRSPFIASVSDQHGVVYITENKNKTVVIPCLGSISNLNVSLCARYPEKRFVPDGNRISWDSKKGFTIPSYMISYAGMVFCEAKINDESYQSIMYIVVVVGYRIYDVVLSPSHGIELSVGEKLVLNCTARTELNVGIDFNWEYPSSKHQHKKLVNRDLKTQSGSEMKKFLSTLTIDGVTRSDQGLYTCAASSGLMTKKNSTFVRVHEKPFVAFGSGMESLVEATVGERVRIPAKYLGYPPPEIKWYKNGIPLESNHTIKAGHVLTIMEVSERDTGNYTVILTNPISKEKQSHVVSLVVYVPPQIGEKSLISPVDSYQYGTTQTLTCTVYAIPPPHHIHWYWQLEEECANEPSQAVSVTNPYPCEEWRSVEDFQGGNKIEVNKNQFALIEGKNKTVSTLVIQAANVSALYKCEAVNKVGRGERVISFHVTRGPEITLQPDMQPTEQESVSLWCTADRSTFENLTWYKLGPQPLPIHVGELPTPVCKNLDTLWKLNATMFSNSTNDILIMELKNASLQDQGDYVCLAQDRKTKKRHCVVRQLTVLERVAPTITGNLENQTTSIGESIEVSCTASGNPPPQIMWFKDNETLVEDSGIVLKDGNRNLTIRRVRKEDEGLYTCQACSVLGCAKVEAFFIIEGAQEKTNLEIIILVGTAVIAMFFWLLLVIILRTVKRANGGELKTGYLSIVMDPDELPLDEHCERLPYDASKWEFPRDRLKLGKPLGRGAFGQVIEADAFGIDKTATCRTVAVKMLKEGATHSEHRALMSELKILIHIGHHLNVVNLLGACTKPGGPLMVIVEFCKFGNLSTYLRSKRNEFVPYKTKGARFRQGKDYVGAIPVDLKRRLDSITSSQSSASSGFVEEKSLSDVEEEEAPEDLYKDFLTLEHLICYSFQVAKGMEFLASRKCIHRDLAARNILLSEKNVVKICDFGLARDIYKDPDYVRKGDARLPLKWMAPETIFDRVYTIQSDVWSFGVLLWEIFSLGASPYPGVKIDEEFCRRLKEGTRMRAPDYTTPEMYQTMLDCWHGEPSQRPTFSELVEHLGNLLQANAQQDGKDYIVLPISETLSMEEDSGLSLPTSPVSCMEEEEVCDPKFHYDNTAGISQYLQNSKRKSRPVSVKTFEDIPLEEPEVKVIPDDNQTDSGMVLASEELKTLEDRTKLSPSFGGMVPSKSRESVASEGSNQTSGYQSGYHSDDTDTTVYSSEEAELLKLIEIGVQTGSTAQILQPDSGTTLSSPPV
Chain of Cell division cycle 7-related protein kinase (Homo sapiens) (O00311 whole entry, looked up): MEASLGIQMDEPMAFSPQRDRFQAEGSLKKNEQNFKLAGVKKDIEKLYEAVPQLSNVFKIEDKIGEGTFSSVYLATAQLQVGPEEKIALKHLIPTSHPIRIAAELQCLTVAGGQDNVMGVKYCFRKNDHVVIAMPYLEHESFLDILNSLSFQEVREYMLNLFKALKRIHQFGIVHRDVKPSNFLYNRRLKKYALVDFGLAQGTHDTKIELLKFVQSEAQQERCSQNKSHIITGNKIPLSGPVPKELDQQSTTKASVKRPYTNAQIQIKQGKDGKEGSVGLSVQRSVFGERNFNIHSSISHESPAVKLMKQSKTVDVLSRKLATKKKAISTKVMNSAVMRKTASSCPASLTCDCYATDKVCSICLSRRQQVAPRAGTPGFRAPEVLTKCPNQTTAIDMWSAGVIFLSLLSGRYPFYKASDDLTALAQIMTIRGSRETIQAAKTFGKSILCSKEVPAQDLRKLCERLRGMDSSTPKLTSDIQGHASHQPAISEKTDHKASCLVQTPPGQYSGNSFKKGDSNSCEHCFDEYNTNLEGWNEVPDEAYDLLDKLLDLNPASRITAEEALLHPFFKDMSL
Chain of MAP/microtubule affinity-regulating kinase 3 (Homo sapiens) (P27448 whole entry, looked up): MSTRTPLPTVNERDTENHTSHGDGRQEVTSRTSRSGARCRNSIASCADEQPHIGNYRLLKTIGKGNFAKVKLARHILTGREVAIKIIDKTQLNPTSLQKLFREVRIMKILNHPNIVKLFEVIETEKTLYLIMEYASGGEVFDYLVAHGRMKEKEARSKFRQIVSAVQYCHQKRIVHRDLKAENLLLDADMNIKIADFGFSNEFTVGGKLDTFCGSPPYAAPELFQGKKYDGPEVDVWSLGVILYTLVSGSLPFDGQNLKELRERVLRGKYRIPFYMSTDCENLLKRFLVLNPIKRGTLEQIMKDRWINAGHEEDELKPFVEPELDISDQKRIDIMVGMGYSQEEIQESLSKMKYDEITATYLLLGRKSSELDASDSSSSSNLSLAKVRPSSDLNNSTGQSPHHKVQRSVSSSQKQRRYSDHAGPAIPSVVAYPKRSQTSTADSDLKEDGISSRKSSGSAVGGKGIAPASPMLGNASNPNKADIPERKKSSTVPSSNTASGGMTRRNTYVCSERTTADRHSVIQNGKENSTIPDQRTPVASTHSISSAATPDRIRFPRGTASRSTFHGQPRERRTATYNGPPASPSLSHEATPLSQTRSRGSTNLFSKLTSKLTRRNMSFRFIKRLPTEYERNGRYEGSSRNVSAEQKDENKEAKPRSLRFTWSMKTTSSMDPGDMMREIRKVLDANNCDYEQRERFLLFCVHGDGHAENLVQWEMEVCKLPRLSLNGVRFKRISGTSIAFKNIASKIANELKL

- inhibition [1]: 33%
- inhibition [2]: 7%
- fold change (FC) [3]: 0
- fold change (FC) [4]: 0.05
Compound: CNC(=O)c1ccccc1Oc1nc(Nc2cc(OC)c(OC)c(OC)c2)ncc1Br

- inhibition [5]: 20%
- inhibition [6]: 63%
Compound: CC(C)[C@H](NC(=O)c1cc(-c2cnn3cc(-c4ccc(OCCN5CCCCC5)cc4)cnc23)cs1)C(F)(F)F

- inhibition [7]: 2%
- fold change (FC) [8]: 0.53
- fold change (FC) [9]: 0
Compound: O=C(N[C@@H](C1CC1)C(F)(F)F)c1cc(-c2cnn3cc(-c4ccc(F)cc4)cnc23)cs1
